Only some compounds are listed: those with a hit (about 3.5% of all), similar ones and a draw of the others.
RGS4 act: potentiators or activators of RGS4; HEK293 M3R/inducible RGS4, carbachol calcium flux Fluo4; active compounds read low; AID 463111; B-score at 10 µM; hit rate 0.92% among 310,000;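 active = B-score of the integrated calcium signal more than 4 SD below the library mean, with starting fluorescence not abnormally high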;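 note: negative B-score means reduced calcium response which marks RGS4 activation or potentiation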
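System: HEK293 FlpIn-TREx cells, stable M3R, doxycycline-inducible RGS4. Timing: overnight RGS4 induction, 30 min dye load 37 °C, 20 min compound RT. Also added: carbachol, ECmax concentration. Measured by: Fluo4 fluorescence kinetic imaging of calcium. Evaluation: integrated calcium ratio converted to B score.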
MrgX1 PAM: human MrgX1 positive allosteric modulation, primary screen | hit rate 0.63% among 310,000 | AID 588675 | B-score at 10 µM | Q96LB2 | MrgX1-HEK293, Fluo-4 calcium flux, FDSS; active compounds read high;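 active = plate-corrected calcium response at least 3 library SD above typical, normal starting fluorescence, not activating the receptor alone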;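 note: compound read alongside a low EC10 to EC30 dose of BAM8-22 agonist; peak minus trough fluorescence over baseline measured at the second addition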
Target sequence (Q96LB2 whole entry, looked up): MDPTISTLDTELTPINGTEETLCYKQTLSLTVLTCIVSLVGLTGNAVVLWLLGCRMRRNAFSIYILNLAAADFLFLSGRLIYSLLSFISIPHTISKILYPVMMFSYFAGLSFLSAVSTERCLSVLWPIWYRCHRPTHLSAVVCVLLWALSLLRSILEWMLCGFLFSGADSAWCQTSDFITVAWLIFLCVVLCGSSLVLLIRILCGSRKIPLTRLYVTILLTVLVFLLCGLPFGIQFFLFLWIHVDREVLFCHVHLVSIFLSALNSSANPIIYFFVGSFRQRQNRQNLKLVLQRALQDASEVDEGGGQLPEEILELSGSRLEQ
MrgX1 ag: activates human MrgX1 receptor signaling; Q96LB2; MrgX1-HEK293 cells, Fluo-4 calcium fluorescence, agonist mode; active compounds read high; B-score at 10 µM; hit rate 0.44% among 310,000;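 active = calcium response B-score plate-corrected fluorescence ratio at least 3 library SD, with starting fluorescence B-score inside 5 SD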
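Material – MrgX1-expressing HEK293 cells · Input – 15,000 cells seeded per well · Dosing – compound as first of three additions · Times – overnight seeding, then 1 h dark dye loading · Measured by – kinetic Fluo-4 NW fluorescence of intracellular calcium · Read-out – B-scored fluorescence response ratio · Benchmarks – positive and negative control wells on each plate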
RGS4 inh: inhibitors of human RGS4. hit rate 0.45% among 310,000. AID 463165. P49798. HEK293 M3R/RGS4 inducible, Fluo-4 calcium flux; active compounds read high; triggered by carbachol at its EC20. B-score at 10 µM;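 active = B-score, a plate-corrected calcium signal, over three deviations above library mean, with baseline fluorescence within five deviations of library mean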;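 note: RGS4 expression induced by doxycycline in cells with stable M3 receptor; B-score is computed from the integrated fluorescence ratio over baseline after carbachol; higher B-score means a larger calcium signal and so more RGS4 inhibition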
Target sequence (P49798 whole entry, looked up): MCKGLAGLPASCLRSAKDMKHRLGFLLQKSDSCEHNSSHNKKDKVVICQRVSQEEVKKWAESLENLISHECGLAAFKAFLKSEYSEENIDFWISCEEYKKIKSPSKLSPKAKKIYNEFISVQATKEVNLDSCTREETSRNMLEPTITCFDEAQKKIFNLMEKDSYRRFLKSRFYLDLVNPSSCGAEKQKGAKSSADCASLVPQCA
MrgX1 antagonist: human MrgX1 receptor antagonism, primary screen; MRGX1-HEK293 calcium flux, Fluo-4, BAM8-22 antagonism; active compounds read low; B-score at 10 µM; hit rate 1.3% among 310,000; AID 588676;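 active = calcium-response B-score plate-corrected more than 3 library SD below zero, starting fluorescence within 5 deviations, no agonist response on first addition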;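 note: peak minus trough fluorescence over baseline after final BAM8-22 challenge near maximal dose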
MrgX1 PAM conf: human MrgX1 positive allosteric modulation, re-confirmation | hit rate 13% among 1,200 | shares compounds with MrgX1 PAM | AID 602413 | activation (ratio percentage), % at 10 µM | MrgX1-HEK293, Fluo-4 calcium fluorescence, FDSS;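 active = ratio at least 3 SD above the weak peptide control, stable starting fluorescence, no direct agonism earlier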;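 note: compound followed by low BAM8-22 agonist challenge near EC20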
MrgX1 ant reconf: confirmation of human MrgX1 receptor antagonists; shares compounds with MrgX1 antagonist; MrgX1-HEK293, BAM8-22 calcium flux, Fluo-4; active compounds read low; remaining BAM8-22 calcium response % of control (active compounds read low), % at 10 µM; hit rate 19% among 2,300;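 active = remaining agonist calcium response no higher than 100% minus 3 SD of agonist-only control wells, with starting fluorescence near control levels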;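 note: agonist BAM8-22 given at a near maximal EC90 to ECmax level; peak minus minimum fluorescence divided by baseline after agonist addition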
HEK293 Ca flux: activity in parental HEK293 cells lacking MrgX1 | shares compounds with MrgX1 antagonist | hit rate 2% among 4,000 | fluorescence ratio F(max-min)/F0 at 10 µM | AID 624111 | Fluo-4 calcium fluorescence, FDSS;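 active = duplicate-averaged calcium fluorescence ratio at least three times the standard deviation of buffer wells, a nonspecific response in parental cells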
HEK293 Ca counter: MrgX1 allosteric activator counter-screen hit in parental HEK293 cells; shares compounds with MrgX1 antagonist; parental HEK293 calcium flux, Fluo-4 fluorescence ratio; active compounds read high; fluorescence ratio F(max-min)/F0 at 10 µM; hit rate 0.4% among 4,000;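 active = calcium fluorescence ratio, averaged over duplicates, at least 3 SD of the buffer-well ratio, meaning a nonspecific response in receptor-free cells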;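 note: untransfected parental HEK293 lacking MrgX1 used as counterscreen for MrgX1 allosteric activators; fluorescence change taken during the second addition on a kinetic imager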
HEK293 Ca cntr2: counter-screen for MrgX1 activators: effect in parental HEK293 cells | AID 624115 | shares compounds with MrgX1 antagonist | Fluo-4 calcium fluorescence (FDSS); active compounds read high | fluorescence ratio F(max-min)/F0 at 10 µM | hit rate 8.7% among 4,000;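 active = calcium fluorescence ratio at least three times the spread of buffer wells, meaning a non-specific response in parental cells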
* marks the source's active call; other numbers are inactive results; i = inactive; x = no result shown.

SMILES	RGS4 act	MrgX1 PAM	MrgX1 ag	RGS4 inh	MrgX1 antagonist	MrgX1 PAM conf	HEK293 Ca flux	HEK293 Ca counter	HEK293 Ca cntr2	others
CC1CCCC(C)N1C(=O)c1cc(-c2ccc3c(c2)OCO3)on1 (stereo not given)	i	11*	i	i	i	i	i	i	i
COc1ccc(NC(=O)Nc2c(O)ccc3ccccc23)cc1	i	i	i	i	i	x	x	x	x
COc1ccc(-c2csc(NC(=O)c3ccccc3C(=O)O)n2)cc1	i	i	i	i	i	x	x	x	x
O=C(NCCc1ccc(Cl)cc1)C1CCC(CNc2c(N3CCCCC3)c(=O)c2=O)CC1 (stereo not given)	i	i	i	i	i	x	x	x	x
COc1ccc(-c2csc3nc(-c4cccnc4)nc(Cl)c23)cc1OC	i	6.7*	i	i	i	3.9%*	i	i	i
Cc1ccc(Cl)cc1N1CCN(C(=O)c2ccc(CS(=O)Cc3ccc(Cl)cc3)o2)CC1 (stereo not given)	i	i	i	i	i	x	x	x	x
CCOc1cc(CNCc2ccccc2)ccc1OCc1ccc(Cl)cc1	i	i	i	i	i	x	x	x	x
COC(=O)c1cc(Sc2c(Cl)cccc2Cl)ccn1	i	46*	i	i	i	20%*	i	i	i
CN(C)CCCNc1ccc(-c2cc(Nc3cccc(Cl)c3)ncn2)cn1	i	7.8*	i	i	i	i	i	i	i
Nc1cccc(-n2cccc2)c1	i	i	i	i	i	x	x	x	x
Cc1ccc(S(=O)(=O)NCCC(=O)Nc2cccc(Cl)c2)cc1	i	i	i	i	i	x	x	x	x
Cc1cccc(N(C)C(=O)c2cnn(-c3ccccc3)c2C)c1	i	13*	i	i	i	i	i	i	i
Cc1ccc(Cn2ncc3c(N4CCN(Cc5ccc(Cl)cc5)CC4)ncnc32)cc1	i	8.4*	i	i	-12*	i	i	i	i	MrgX1 ant reconf=84%*
CCn1c(=O)c(=O)n(CC)c2cc(S(=O)(=O)Nc3ccc(C)cc3)ccc21	i	11*	i	i	i	i	i	i	i
COc1ccccc1CNC(=O)C1CC(c2ccccc2C(F)(F)F)=NO1 (stereo not given)	i	i	i	i	i	x	x	x	x
CCOC(=O)c1[nH]c2ccc(OC)cc2c1NC(=O)CN1CCc2ccccc2C1	i	8.1*	i	i	i	i	i	i	i
O=[N+]([O-])c1ccc(NC2CCCC2)cc1	i	i	i	i	i	x	x	x	x
CC12CCC(C(=O)Nc3nc4ccccc4s3)(OC1=O)C2(C)C (stereo not given)	i	29*	i	i	i	2.1%*	i	i	i
COc1cccc(N2CCN(c3ccc4nnc(CCC(=O)Nc5ccccn5)n4n3)CC2)c1	i	7.5*	i	i	i	i	i	i	i
Nc1c(C(=O)N2CCCCCC2)oc2ccccc12	i	10*	i	i	i	i	i	i	i
CCOC(=O)c1c(/N=C/c2ccc(C)cc2O)sc2c1CCC2	i	i	i	i	i	x	x	x	x
CCN(CC)C(=S)SCc1csc(CC(=O)Nc2ccccc2C)n1	i	9.8*	i	i	i	i	i	i	i
CCC1CCCCN1Cc1ccc(N)cc1 (stereo not given)	i	i	i	i	i	x	x	x	x
CC(=O)Nc1ccc(NC(=O)C2CCN(C(=O)NC3CCCCC3)CC2)cc1	i	i	i	i	i	x	x	x	x
C=CCN=c1scc(-c2ccc(F)cc2)n1/N=C/c1ccccn1	i	i	i	i	i	x	x	x	x
SMILES	RGS4 act	MrgX1 PAM	MrgX1 ag	RGS4 inh	MrgX1 antagonist	MrgX1 PAM conf	HEK293 Ca flux	HEK293 Ca counter	HEK293 Ca cntr2	others
COc1ccc(CNC(=O)CN2C(=O)c3ccc([N+](=O)[O-])cc3C2=O)cc1	i	i	i	i	i	x	x	x	x
COc1ccc(N2CCN(C(=O)CN(c3cccc(Br)c3)S(C)(=O)=O)CC2)cc1	i	18*	i	i	i	16%*	i	i	i
NS(=O)(=O)c1cc(C(=O)NCCc2ccccn2)ccc1Cl	i	21*	i	i	i	i	i	i	i
O=C(Nc1ccc(F)cc1F)c1ccco1	i	7.6*	i	i	i	i	i	i	i
COC(=O)[C@]1(C)N[C@H](c2ccc(SC3CCCCC3)c(OC)c2)[C@@H]2C(=O)N(C)C(=O)[C@@H]21	i	i	i	i	i	x	x	x	x
CSc1cccc(NS(=O)(=O)c2cn(C)cn2)c1	i	12*	i	i	i	i	i	i	i
Cc1ccc(CCC(=O)Nc2ccc(Br)cc2)o1	i	i	i	i	i	x	x	x	x
Cc1cc(=O)oc2c(C(=O)/C=C/c3ccccc3)c(O)ccc12	i	i	i	i	i	x	x	x	x
COc1ccccc1/C=C1\N=C(C(C)(C)C)OC1=O	i	i	i	i	i	x	x	x	x
CCCOc1ccc(C(=O)NC(=S)N2CCN(c3cc4c(cc3F)c(=O)c(C(=O)O)cn4CC)CC2)cc1	i	i	i	i	i	x	x	x	x
O=C(O)C1CCCN(S(=O)(=O)c2ccc(Br)s2)C1 (stereo not given)	i	6.6*	i	i	i	i	i	i	i
CCOc1ccccc1Nc1ncccc1C(=O)O	i	i	i	i	i	x	x	x	x
O=C(Cn1cc2c(n1)CCCC2)Nc1ccccc1Cl	i	13*	i	i	i	i	i	i	86*
C=CCn1c(=O)c(C(=O)Nc2ccccc2S(N)(=O)=O)c(O)c2ccccc21	i	8.4*	i	i	i	i	i	i	i
